≈ marks a conversion by molar mass, not a printed value. Numbered stars: 1 amine (or outer) side, 2 acyl side, 3 side chain; on linkers, the order of the positions; unused ones are H or OH. Bridge positions count the residues as written; N and C are the ends. Square brackets hold non-standard residues; d marks the D form. Peptide text beside a SMILES is read from it. I, II: the chains in the order shown. Actinocin(1to9) = Cc1c2oc3c(C)ccc(C(=O)[*:2])c3nc-2c(C(=O)[*:1])c(N)c1=O; Actinocin(9to1) = Cc1c2oc3c(C)ccc(C(=O)[*:1])c3nc-2c(C(=O)[*:2])c(N)c1=O; Pro(3S-OH,5S-Me) = C[C@H]1C[C@H](O)[C@@H](C(=O)O)N1; X2 = O=C([C@@H](N[*:1])[C@@H](CCl)O[*:3])[*:2]; X1 = O=C([C@@H](N[*:1])[C@@H](CO)O[*:3])[*:2]; Pro(5S-Me) = C[C@H]1CC[C@@H](C(=O)O)N1; Pro(4-oxo) = O=C1CN[C@H](C(=O)O)C1; NMeV = CN[C@H](C(=O)O)C(C)C; NMeA = CN[C@@H](C)C(=O)O; Sar = CNCC(=O)O
What was measured:
Bacillus spizizenii = assay: Antibacterial activity against Bacillus subtilis ATCC 6633 after incubated for 16 to 48 hrs at 28 to 37 degC by spectrofluorometric method; type: functional
Summary of the method: (§1)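 Overnight cultures (16 h, 37 °C, 250 rpm) were grown in tryptic soy broth (S. aureus, M. luteus), LB (B. subtilis, E. coli), nutrient broth (S. enterica), Middlebrook 7H9 + OADC (M. aurum) or YAPD (S. cerevisiae). They were diluted to OD600 ~0.1 and exposed to serial dilutions from a final maximum of ~10 μg/mL, then shaken at 160 rpm. OD600 was normalized to DMSO control, and MIC was taken as the lowest concentration inhibiting growth.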

[1] = Antibacterial activity against Salmonella enterica ATCC 10708 after incubated for 16 to 48 hrs at 28 to 37 degC by spectrofluorometric method; type: functional; summary of the method: as §1
Mycolicibacterium aurum = assay: Antibacterial activity against Mycobacterium aurum ATCC 23366 after incubated for 16 to 48 hrs at 28 to 37 degC […]; type: functional
Staphylococcus aureus = assay: Antibacterial activity against Staphylococcus aureus ATCC 6538 after incubated for 16 to 48 hrs at 28 to 37 degC by spectrofluorometric method; type: functional; summary of the method: as §1
Saccharomyces cerevisiae = assay: Antifungal activity against Saccharomyces cerevisiae ATCC 204508 after incubated for 16 to 48 hrs at 28 to 37 degC by spectrofluorometric method; type: functional
Micrococcus luteus = assay: Antibacterial activity against Micrococcus luteus ATCC 15307 after incubated for 16 to 48 hrs at 28 to 37 degC by spectrofluorometric method; type: functional; summary of the method: as §1
Escherichia coli = assay: Antibacterial activity against Escherichia coli ATCC 12435 after incubated for 16 to 48 hrs at 28 to 37 degC by spectrofluorometric method; type: functional; summary of the method: as §1
A549 = assay: Cytotoxicity against human A549 cells assessed as reduction in cell viability after 48 hrs by alamar blue assay; type: functional, cell-based; details: A549, 48 h
Summary of the method: (§2)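 A549 cells were grown in DMEM/F-12 Kaighn's and PC3 cells in MEM/EBSS, both with 10% heat-inactivated FBS, penicillin/streptomycin and 2 mM L-glutamine. Cells were seeded at 5 × 10^3 per well, attached 24 h at 37 °C in 5% CO2, then exposed for 2 days. Values are % of untreated control from three independent experiments.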

PC-3 = assay: Cytotoxicity against human PC3 cells assessed as reduction in cell viability after 48 hrs by alamar blue assay; type: functional, cell-based; details: PC-3, 48 h; summary of the method: as §2

Row | SMILES | MIC (Bacillus spizizenii) | MIC [1] | MIC (Mycolicibacterium aurum) | MIC (Staphylococcus aureus) | MIC (Saccharomyces cerevisiae) | MIC (Micrococcus luteus) | MIC (Escherichia coli) | EC50 (A549) | EC50 (PC-3)
1 | Cc1c2oc3c(C)ccc(C(=O)N[C@@H]4C(=O)N[C@H](C(C)C)C(=O)N5[C@@H](C)CC[C@H]5C(=O)N(C)CC(=O)N(C)[C@@H](C(C)C)C(=O)O[C@@H]4C)c3nc-2c(C(=O)N[C@@H]2C(=O)N[C@H](C(C)C)C(=O)N3[C@@H](C)CC[C@H]3C(=O)N(C)CC(=O)N(C)[C@@H](C(C)C)C(=O)O[C@@H]2C)c(N)c1=O (I: T[dV][Pro(5S-Me)][Sar][NMeV] / II: T[dV][Pro(5S-Me)][Sar][NMeV]; ester I:1-I:C, II:1-II:C; linker I:N-II:N via Actinocin(9to1)) | 0.006 µg/mL (≈ 0.00467 µM) | > 9.36 µg/mL |  |  |  |  |  |  | 
2 | Cc1c2oc3c(C)ccc(C(=O)N[C@@H]4C(=O)N[C@H](C(C)C)C(=O)N5CCC[C@H]5C(=O)N(C)CC(=O)N(C)[C@@H](C(C)C)C(=O)O[C@@H]4C)c3nc-2c(C(=O)N[C@@H]2C(=O)N[C@H](C(C)C)C(=O)N3CCC[C@H]3C(=O)N(C)CC(=O)N(C)[C@@H](C(C)C)C(=O)O[C@@H]2C)c(N)c1=O [DACTINOMYCIN] (I: T[dV]P[Sar][NMeV] / II: T[dV]P[Sar][NMeV]; ester I:1-I:C, II:1-II:C; linker I:N-II:N via Actinocin(1to9)) | 0.002 µg/mL (≈ 0.00159 µM) | 9.57 µg/mL (≈ 7.62 µM) | 0.6 µg/mL (≈ 0.478 µM) | 0.006 µg/mL (≈ 0.00478 µM) | 4.79 µg/mL (≈ 3.82 µM) | 0.003 µg/mL (≈ 0.00239 µM) |  |  | 
3 | Cc1c2oc3c(C)ccc(C(=O)N[C@@H]4C(=O)N[C@H](C(C)C)C(=O)N5[C@@H](C)CC[C@H]5C(=O)N(C)CC(=O)N(C)[C@@H](C(C)C)C(=O)O[C@@H]4C)c3nc-2c(C(=O)N[C@@H]2C(=O)N[C@H](C(C)C)C(=O)N3CC(=O)C[C@H]3C(=O)N(C)CC(=O)N(C)[C@@H](C)C(=O)O[C@@H]2C)c(N)c1=O (I: T[dV][Pro(4-oxo)][Sar][NMeA] / II: T[dV][Pro(5S-Me)][Sar][NMeV]; ester I:1-I:C, II:1-II:C; linker I:N-II:N via Actinocin(1to9)) |  | > 9.57 µg/mL |  |  |  | 0.003 µg/mL (≈ 0.00239 µM) |  |  | 
4 | Cc1c2oc3c(C)ccc(C(=O)N[C@@H]4C(=O)N[C@H](C(C)C)C(=O)N5[C@H](C(=O)N(C)CC(=O)N(C)[C@@H](C(C)C)C(=O)O[C@@H]4C)[C@@H](O)C[C@@H]5C)c3nc-2c(C(=O)OC[C@H](O)[C@@H]2NC(=O)[C@H](C)N(C)C(=O)CN(C)C(=O)[C@@H]3CC(=O)CN3C(=O)[C@@H](C(C)C)NC2=O)c(N)c1=O | > 9.33 µg/mL | > 9.33 µg/mL | > 9.33 µg/mL | > 9.33 µg/mL | > 9.33 µg/mL | 4.67 µg/mL (≈ 3.63 µM) | > 9.33 µg/mL |  | 
5 | Cc1c2oc3c(C)ccc(C(=O)N[C@@H]4C(=O)N[C@H](C(C)C)C(=O)N5[C@H](C(=O)N(C)CC(=O)N(C)[C@@H](C(C)C)C(=O)O[C@@H]4C)[C@@H](O)C[C@@H]5C)c3nc-2c(C(=O)OC[C@H](O)[C@@H]2NC(=O)[C@H](C)N(C)C(=O)CN(C)C(=O)[C@@H]3C[C@@H](O)CN3C(=O)[C@@H](C(C)C)NC2=O)c(N)c1=O | > 9.32 µg/mL | > 9.32 µg/mL | > 9.32 µg/mL | > 9.32 µg/mL | > 9.32 µg/mL | 4.66 µg/mL (≈ 3.61 µM) | > 9.32 µg/mL |  | 
6 | Cc1c2oc3c(C)ccc(C(=O)N[C@@H]4C(=O)N[C@H](C(C)C)C(=O)N5[C@H](C(=O)N(C)CC(=O)N(C)[C@@H](C(C)C)C(=O)O[C@@H]4C)[C@@H](O)C[C@@H]5C)c3nc-2c2c(c1=O)N[C@H]([C@@H]1NC(=O)[C@H](C)N(C)C(=O)CN(C)C(=O)[C@@H]3CC(=O)CN3C(=O)[C@@H](C(C)C)NC1=O)COC2=O | 0.59 µg/mL (≈ 0.465 µM) | > 9.46 µg/mL | 0.95 µg/mL (≈ 0.748 µM) | 2.37 µg/mL (≈ 1.87 µM) | 9.46 µg/mL (≈ 7.45 µM) | 0.59 µg/mL (≈ 0.465 µM) | > 9.46 µg/mL | 71.5 nM | 76.7 nM
7 | Cc1c2oc3c(C)ccc(C(=O)N[C@@H]4C(=O)N[C@H](C(C)C)C(=O)N5[C@H](C(=O)N(C)CC(=O)N(C)[C@@H](C(C)C)C(=O)O[C@@H]4C)[C@@H](O)C[C@@H]5C)c3nc-2c(C(=O)N[C@@H]2C(=O)N[C@H](C(C)C)C(=O)N3CC(=O)C[C@H]3C(=O)N(C)CC(=O)N(C)[C@@H](C)C(=O)O[C@@H]2C)c(N)c1=O (I: T[dV][Pro(4-oxo)][Sar][NMeA] / II: T[dV][Pro(3S-OH,5S-Me)][Sar][NMeV]; ester I:1-I:C, II:1-II:C; linker I:N-II:N via Actinocin(1to9)) |  | > 9.45 µg/mL |  |  |  |  |  |  | 
8 | Cc1c2oc3c(C)ccc(C(=O)N[C@@H]4C(=O)N[C@H](C(C)C)C(=O)N5[C@H](C(=O)N(C)CC(=O)N(C)[C@@H](C(C)C)C(=O)O[C@@H]4C)[C@@H](O)C[C@@H]5C)c3nc-2c(C(=O)N[C@@H]2C(=O)N[C@H](C(C)C)C(=O)N3CC(=O)C[C@H]3C(=O)N(C)CC(=O)N(C)[C@@H](C)C(=O)O[C@@H]2CO)c(N)c1=O (I: [X1][dV][Pro(4-oxo)][Sar][NMeA] / II: T[dV][Pro(3S-OH,5S-Me)][Sar][NMeV]; ester I:1-I:C, II:1-II:C; linker I:N-II:N via Actinocin(1to9)) |  | > 9.33 µg/mL |  |  |  | 0.12 µg/mL (≈ 0.0932 µM) |  |  | 
9 | Cc1c2oc3c(C)ccc(C(=O)N[C@@H]4C(=O)N[C@H](C(C)C)C(=O)N5[C@H](C(=O)N(C)CC(=O)N(C)[C@@H](C(C)C)C(=O)O[C@@H]4C)[C@@H](O)C[C@@H]5C)c3nc-2c(C(=O)N[C@@H]2C(=O)N[C@H](C(C)C)C(=O)N3CC(=O)C[C@H]3C(=O)N(C)CC(=O)N(C)[C@@H](C)C(=O)O[C@@H]2CCl)c(N)c1=O (I: [X2][dV][Pro(4-oxo)][Sar][NMeA] / II: T[dV][Pro(3S-OH,5S-Me)][Sar][NMeV]; ester I:1-I:C, II:1-II:C; linker I:N-II:N via Actinocin(1to9)) |  | > 9.2 µg/mL |  |  |  |  |  |  | 
